Assay results as given in ChEMBL document CHEMBL2010740, “Synthesis and evaluation of 2-amido-3-carboxamide thiophene CB₂ receptor agonists for pain management” (Bioorg Med Chem Lett, 2012).

Tests used:
Rattus norvegicus [1] = experiment: Analgesic activity in rat complete Freund's adjuvant model of chronic inflammatory pain assessed as reduction in thermal hyperalgesia at 10 umol/kg, ip; format: functional; parameters: scale not given: the % may be the effect or the level left
Method in brief: (§1)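 Rat CFA inflammatory pain model. Read-out was thermal hyperalgesia in the CFA-injected right paw, with the left paw as control. Test compound and the CB₂ antagonist SR-144528 (10 µmol/kg ip) were given alone and combined, with vehicle controls.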

[2] = Half life in rat at 3 umol/kg, iv; format: ADME, organism-based; conditions: in vivo
Cannabinoid receptor 2 [3] = molecular target: Cannabinoid receptor 2 (Homo sapiens, UniProt P34972); experiment: Displacement of [3H]CP-55940 from human recombinant CB2 receptor expressed in HEK293 cells after 90 mins; format: cell-based
Method in brief: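 Competitive binding: [³H]CP-55,940 displaced from membranes of HEK 293 cells stably transfected with human or rat CB₂, or CHO cells stably transfected with human or rat CB₁. Reported as pKi. Determinations >2 (duplicate of duplicate).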

Rattus norvegicus [4] = experiment: Analgesic activity in rat spinal nerve ligation model of neuropathic pain assessed as […] at 30 umol/kg, ip administered 2 weeks post-surgery measured after 30 mins; format: functional; parameters: scale not given: the % may be the effect or the level left
Method in brief: (§2)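 Rat spinal nerve ligation (Chung) neuropathic pain model. Dosing was intraperitoneal, two weeks after surgery and 30 min before testing. Read-out was mechanical allodynia (paw withdrawal threshold), given as a dose–response.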

[5] = molecular target: T1, Cannabinoid receptor 2 (Rattus norvegicus) (UniProt Q9QZN9); experiment: Agonist activity at rat recombinant CB2 receptor expressed in HEK293 cells co-expressing chimeric Gaq/o protein by FLIPR assay by FLIPR assay relative to CP55940; format: functional, cell-based
T1 sequence (whole entry): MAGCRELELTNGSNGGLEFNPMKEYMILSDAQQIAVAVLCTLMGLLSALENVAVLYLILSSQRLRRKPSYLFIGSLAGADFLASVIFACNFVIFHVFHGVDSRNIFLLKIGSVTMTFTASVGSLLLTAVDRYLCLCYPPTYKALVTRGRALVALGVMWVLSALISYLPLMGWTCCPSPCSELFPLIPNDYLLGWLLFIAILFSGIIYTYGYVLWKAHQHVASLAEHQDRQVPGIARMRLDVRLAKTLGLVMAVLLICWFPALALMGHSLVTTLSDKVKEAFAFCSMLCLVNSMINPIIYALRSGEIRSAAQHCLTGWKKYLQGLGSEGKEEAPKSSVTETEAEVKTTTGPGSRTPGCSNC
Method in brief: (§3)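 FLIPR functional assay in HEK 293 cells stably co-expressing chimeric Gαq/o protein and the CB receptor. Net peak evoked response was compared with the peak response to CP-55,940.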

Rattus norvegicus [6] = experiment: Analgesic activity in rat incision model of post-operative pain assessed as reduction in paw withdrawal latency at 10 umol/kg, ip administered 90 mins post-surgical incision measured after 30 mins; format: functional; parameters: scale not given: the % may be the effect or the level left
Rattus norvegicus [7] = experiment: Analgesic activity in rat chronic constriction injury model of neuropathic pain assessed as reduction in mechanical allodynia at 3 umol/kg, ip administered 2 weeks post-surgery measured after 30 mins; format: functional; parameters: scale not given: the % may be the effect or the level left
Rattus norvegicus [8] = experiment: Analgesic activity in rat incision model of post-operative pain assessed as reduction in paw withdrawal latency at 3 umol/kg, ip administered 90 mins post-surgical incision measured after 30 mins; format: functional; parameters: scale not given: the % may be the effect or the level left
Rattus norvegicus [9] = experiment: Analgesic activity in rat chronic constriction injury model of neuropathic pain assessed as reduction in mechanical allodynia at 30 umol/kg, ip administered 2 weeks post-surgery measured after 30 mins; format: functional; parameters: scale not given: the % may be the effect or the level left
[10] = Plasma protein binding in human; format: ADME, cell-free; conditions: read-out: PPB (converted)
Rattus norvegicus [11] = experiment: Analgesic activity in rat spinal nerve ligation model of neuropathic pain assessed as […] at 3 umol/kg, ip administered 2 weeks post-surgery measured after 30 mins; format: functional; parameters: scale not given: the % may be the effect or the level left; method in brief: as §2
Rattus norvegicus [12] = experiment: Analgesic activity in po dosed rat complete Freund's adjuvant model of chronic inflammatory pain assessed as latency in paw withdrawal administered 48 hrs after CFA-challenge measured after 60 mins; format: functional, organism-based
[13] = AUC in rat at 3 umol/kg, iv; format: ADME, organism-based; conditions: plasma
[14] = Metabolic stability in rat microsomes assessed as compound remaining after 30 mins; format: ADME, Microsome; conditions: read-out: Stability
Method in brief: (§4)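 Metabolic stability: compound incubated with human or rat liver microsomes. Percent parent remaining was measured after 30 min.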

Cannabinoid receptor 2 [15] = molecular target: T2, Cannabinoid receptor 2 (Rattus norvegicus, UniProt Q9QZN9); experiment: Agonist activity at rat recombinant CB2 receptor expressed in HEK293 cells co-expressing chimeric Gaq/o protein by FLIPR assay by FLIPR assay; format: functional, cell-based; method in brief: as §3
T2 sequence (Q9QZN9 whole entry): T1 sequence (whole entry)

[16] = Tmax in rat at 10 umol/kg, ip; format: ADME, organism-based; conditions: in vivo
[17] = AUC in rat at 10 umol/kg, ip; format: ADME, organism-based; conditions: plasma
Cannabinoid receptor 1 = Cannabinoid receptor 1 (Rattus norvegicus, UniProt P20272); experiment: Agonist activity at rat recombinant CB1 receptor expressed in HEK293 cells assessed as inhibition of forskolin-induced cAMP production after 20 mins by ELISA; format: functional, cell-based
Method in brief: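 cAMP assay in HEK 293 cells stably expressing the relevant CB receptor, with a fixed concentration of forskolin. cAMP was quantified by ELISA. Activation is given as percent of the CP-55,940 control response.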

Rattus norvegicus [18] = experiment: Neurotoxicity in rat assessed as decrease in spontaneous locomotory activity at 100 umol/kg, ip after 30 mins; format: toxicity, organism-based; parameters: scale not given: the % may be the effect or the level left; conditions: in vivo, 0.5 h
Method in brief: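 Spontaneous horizontal locomotor activity in rats. Compound was given intraperitoneally 30 min before testing.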

Rattus norvegicus [19] = experiment: Analgesic activity in rat complete Freund's adjuvant model of chronic inflammatory pain assessed as latency in paw withdrawal at 30 umol/kg, po administered 48 hrs after CFA-challenge measured after 60 mins; format: functional
Rattus norvegicus [20] = experiment: Analgesic activity in ip dosed rat incision model of post-operative pain assessed as reduction in paw withdrawal latency administered 90 mins post-surgical incision measured after 30 mins; format: functional, organism-based
[21] = Oral bioavailability in rat at 10 umol/kg, ip; format: ADME, organism-based; conditions: in vivo, intraperitoneal
[22] = Metabolic stability in human microsomes assessed as compound remaining after 30 mins; format: ADME, Microsome; conditions: read-out: Stability; method in brief: as §4
[23] = Plasma protein binding in rat; format: ADME, cell-free; conditions: read-out: PPB (converted)
Rattus norvegicus [24] = experiment: Analgesic activity in rat complete Freund's adjuvant model of chronic inflammatory pain assessed as reduction in thermal hyperalgesia at 10 umol/kg, ip co-administered with CB2 antagonist SR144528; format: functional; parameters: scale not given: the % may be the effect or the level left; method in brief: as §1
Rattus norvegicus [25] = experiment: Analgesic activity in rat complete Freund's adjuvant model of chronic inflammatory pain assessed as reduction in thermal hyperalgesia at 10 umol/kg, ip administered 48 hrs after CFA-challenge measured after 60 mins; format: functional; parameters: scale not given: the % may be the effect or the level left

Chain of Cannabinoid receptor 1 (P20272 whole entry): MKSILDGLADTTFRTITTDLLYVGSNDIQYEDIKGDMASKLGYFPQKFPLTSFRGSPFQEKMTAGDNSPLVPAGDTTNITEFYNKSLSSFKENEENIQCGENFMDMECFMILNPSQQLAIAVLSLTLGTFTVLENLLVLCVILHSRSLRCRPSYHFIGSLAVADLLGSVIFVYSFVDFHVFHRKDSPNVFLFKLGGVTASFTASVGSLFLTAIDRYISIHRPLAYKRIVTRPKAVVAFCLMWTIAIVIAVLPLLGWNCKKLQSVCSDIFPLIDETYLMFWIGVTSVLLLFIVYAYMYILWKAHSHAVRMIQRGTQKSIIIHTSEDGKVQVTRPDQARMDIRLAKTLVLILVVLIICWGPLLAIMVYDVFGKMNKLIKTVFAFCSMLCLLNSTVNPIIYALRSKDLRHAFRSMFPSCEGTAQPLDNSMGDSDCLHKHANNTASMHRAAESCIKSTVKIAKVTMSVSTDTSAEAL
Chain of Cannabinoid receptor 2 (Homo sapiens, UniProt P34972) (P34972 whole entry): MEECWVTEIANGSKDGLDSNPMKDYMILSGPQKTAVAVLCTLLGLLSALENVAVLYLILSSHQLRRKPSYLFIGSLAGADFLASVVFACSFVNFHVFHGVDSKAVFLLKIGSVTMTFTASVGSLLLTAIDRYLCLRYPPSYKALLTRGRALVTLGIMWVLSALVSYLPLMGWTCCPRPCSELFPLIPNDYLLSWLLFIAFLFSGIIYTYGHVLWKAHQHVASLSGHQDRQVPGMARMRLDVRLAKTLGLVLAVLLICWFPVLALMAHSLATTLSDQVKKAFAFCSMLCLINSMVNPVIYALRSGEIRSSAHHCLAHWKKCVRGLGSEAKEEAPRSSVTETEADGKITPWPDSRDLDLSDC

Structure (SMILES): CCCNC(=O)c1c(NC(=O)C23CC4CC(CC2C4)C3)sc2c1CCOC2
- Activity (Rattus norvegicus [1]): 91%
- half-life [2]: 1.5 h
- Ki (Cannabinoid receptor 2 [3]): 0.0209 µM
- Activity (Rattus norvegicus [4]): 60%
- Imax [5]: 79%
- Activity (Rattus norvegicus [6]): 45%
- Activity (Rattus norvegicus [7]): 22%
- Activity (Rattus norvegicus [8]): 21%
- Activity (Rattus norvegicus [9]): 74%
- fraction unbound [10]: 0.02
- Activity (Rattus norvegicus [11]): 8%
- Activity (Rattus norvegicus [12]): Dose-dependent effect
- AUC [13]: 320 ng·h/mL
- remaining at 0.5 h [14]: 5%
- IC50 (Cannabinoid receptor 2 [15]): 1.55 µM
- Tmax [16]: 0.6 h
- AUC [17]: 1020 ng·h/mL
- IC50 (Cannabinoid receptor 1): 1.41 µM
- Activity (Rattus norvegicus [18]): 83%
- Activity (Rattus norvegicus [19]): 24%
- Activity (Rattus norvegicus [20]): Dose-dependent effect
- bioavailability [21]: 96%
- remaining at 0.5 h [22]: 9%
- fraction unbound [23]: 0.03
- Activity (Rattus norvegicus [24]): 24%
- Activity (Rattus norvegicus [25]): 74%
